Assay outcomes (PubChem)
Only some compounds are listed: those with a hit (about 5.3% of all), similar ones and a draw of the others.
Calb FLC: C. albicans growth inhibition with fluconazole, primary screen, CaCi-2 strain, Alamar Blue fluorescence; growth inhibition, % (concentration not given with the values); C. albicans CaCi-2 (fluconazole-resistant clinical isolate) + fluconazole, 48 h; 300,000 tested, 0.57% active;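 active means growth inhibition above about 58% in most replicates, limit read from the data, passing the limit was not always enough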;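 further: all wells also contain fluconazole at 8 µg/ml as a sub-toxic cotreatment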
NALP3 yeast inh: NALP3 inflammasome inhibitors in reconstituted yeast, primary screen, luminescence, uHTS; Yeast reconstituted NLRP3/ASC/caspase-1, beta-gal luminescence, 24 h; inhibition, % at 10 µM; 330,000 tested, 0.39% active; AID 2825, 2010;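 active means inhibition of 50% or more; inactive means inhibition below 50%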
Beta cell apopt: inhibitors of cytokine-induced beta cell apoptosis, primary screen, luminescence | protection from apoptosis, % (concentration not given with the values) | INS-1E cytokine-induced death, ATP luminescence, 48 h; percent of positive-control rescue, neutral wells zero | 300,000 tested, 0.8% active;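 active means Every replicate reaches about 75%, or at least half do and their mean reaches it too, limit read from the data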;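 further: higher means more ATP so stronger rescue from cytokine killing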
CSC inhib: cancer stem cell viability inhibitors, primary screen, luminescence. 300,000 tested, 1.1% active. AID 2717, 2010. cancer stem cell-like cells viability. inhibition, % at 7.5 µM; in the data active means inhibition above about 75%; tested in HMLE shEcad cells
Mdm2-MdmX inh: inhibitors of human Mdm2-MdmX association, primary screen, cell-based, luminescence, split luciferase, SaOS-2, uHTS; 330,000 tested, 3% active; Protein Mdm4 (Homo sapiens) + E3 ubiquitin-protein ligase Mdm2 (Homo sapiens), …; inhibition, % at 8 µM; SaOS-2 split-luciferase Mdm2/MdmX complementation;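 active means inhibition of at least 50% at 8 µM in the primary screen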
T cruzi repl: inhibitors of intracellular T. cruzi growth, primary screen, luminescence, NIH3T3 host cells | T. cruzi beta-gal in NIH3T3, 90 h | inhibition, % (test concentration not listed) | 300,000 tested, 1.4% active;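 active means mean inhibition across valid replicates above about 55%, limit read from the data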;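 further: signal also drops with host cell toxicity which is not excluded here; higher percent means less beta-gal luminescence so fewer parasites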
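System – NIH/3T3 host cells with β-galactosidase reporter T. cruzi · Doses – single 50 nL compound addition per well in DMSO · Reagent – 5000 T. cruzi trypomastigotes/well · Medium – Low-serum DMEM with 2% FBS · Timing – ≥90 h infection period, 3 h prior cell attachment · Evaluation – parasite load inhibition, % · Technique – GalScreen luminescence, 60 min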
Each line names hits and unclear results; the compound was inactive in the other large screens; ! = not confirmed by another sample.

O=S(=O)(c1ccc(N2CCC(c3ccc(Cl)cc3)=N2)cc1)N(CCO)CCO	none
COc1ccc(C2NCCc3c2[nH]c2ccccc32)cc1CN1CCc2cc(OC)c(OC)cc2C1C (stereo not given)	T cruzi repl 61.2 (no result: NALP3 yeast inh, Beta cell apopt, CSC inhib, Mdm2-MdmX inh)
COc1ccc(Nc2nc(NC(C)(C)C)nc(N3CCOCC3)n2)c(OC)c1	T cruzi repl 59
O=C(NCc1ccco1)C(=O)NCC1OCCN1S(=O)(=O)c1ccccc1 (stereo not given)	none
Cc1cccc(-c2cc3nc4c(c(NCc5ccco5)n3n2)CCCC4)c1	CSC inhib 117
CCOC(=O)C(=NC1CCS(=O)(=O)C1)NNc1ccc(Br)cc1 (stereo not given)	Calb FLC 112
CCC(C)NC(=O)c1c(N)n(/N=C/c2ccccn2)c2nc3ccccc3nc12 (stereo not given)	T cruzi repl 62.4 (no result: CSC inhib)
COc1ccc(C2c3[nH]c4ccccc4c3C[C@H]3C(=O)N(C4CCN(Cc5ccccc5)CC4)CC(=O)N23)cc1OC (stereo not given in full)	none
CC(C)Nc1nc(NNc2nc(Cl)nc(NC(C)(C)C)n2)nc(NC(C)C)n1	none
O=P(O)(O)c1cc(-c2ccccc2)oc1-c1ccccc1	none
Nc1c(C(=O)Nc2ccc3c(c2)OCCO3)nnn1Cc1ccccc1Cl	Beta cell apopt 93
COc1ccc2c(c1)C(C)=CC(C)(C)N2S(=O)(=O)c1ccc(Br)cc1	T cruzi repl 67 (no result: NALP3 yeast inh, Mdm2-MdmX inh)
Fc1ccccc1C1c2[nH]c3ccccc3c2CCN1Cc1cccn1-c1ncccn1 (stereo not given)	T cruzi repl 77.4
Cc1ccc(-c2csc3ncnc(NS(=O)(=O)c4ccc(Cl)cc4)c23)cc1	CSC inhib 82
CN(C)CCNc1oc(-c2ccccc2Cl)nc1S(=O)(=O)c1ccccc1	none (no result: Calb FLC, T cruzi repl)
Cc1cc(C)c(Nc2cc(S(=O)(=O)O)c(N)c3c2C(=O)c2ccccc2C3=O)c(C)c1	CSC inhib 93.8 (no result: Calb FLC, NALP3 yeast inh, Mdm2-MdmX inh, T cruzi repl)
Cc1cc(C)cc(NC(=S)NC2CC3CCC(C2)N3Cc2ccco2)c1 (stereo not given)	none
O=S(=O)(c1ccc(-c2csc(-c3cccnc3)n2)cc1)N1CCCC1	Calb FLC inconclusive
CC(C)(C)c1cnnn1-c1ccc(/C=N/Nc2ccc([N+](=O)[O-])cc2)cc1	Beta cell apopt 97
COc1cccc2sc(Nc3nc(-c4cc5ccccc5oc4=O)cs3)nc12	none (no result: NALP3 yeast inh, Mdm2-MdmX inh)
O=C(/C=C/c1ccc([N+](=O)[O-])s1)N1CCN(c2ccccc2)CC1	T cruzi repl 58.5
CC1CC(C)(C)N(C(=O)CN2CCN(C)CC2)c2ccccc21 (stereo not given)	none (no result: Beta cell apopt)
O=S(=O)(c1cnccc1N1CCN(CCO)CC1)N1CCCCC1	none (no result: Beta cell apopt)
Cn1cnnc1Sc1nc([N+](=O)[O-])nn1C	none
C=CCOc1ccc2c(OC)c3ccoc3nc2c1OC	none
CCOC(=O)c1c(C)n(CC(O)CN(C)C)c2cc(Br)c(OC)cc12 (stereo not given)	T cruzi repl 79.2
O=C(/C=C/c1ccccc1)NC(=S)Nc1ccc(N2CCOCC2)c(Cl)c1	Calb FLC 111 (no result: CSC inhib)
O=c1c(C(c2ccccc2)c2c(O)sc3ccccc3c2=O)c(O)sc2ccccc12	CSC inhib 88
O=[N+]([O-])c1ccc(CNCc2cc(Cl)ccc2O)cc1	none (no result: Calb FLC, T cruzi repl)
CC1CCC(C(C)C)C(OC(=O)C[n+]2cc(-c3ccc(Cl)cc3)n3c2CCC3)C1 (stereo not given)	T cruzi repl 60.1
Cc1ccc(N(Cc2ccccc2)C(=O)c2cc(S(=O)(=O)N3CCOCC3)ccc2F)cc1	none (no result: Calb FLC, CSC inhib, T cruzi repl)
CS(=O)(=O)c1ccc(Sc2nc3ccccc3s2)c([N+](=O)[O-])c1	none (no result: CSC inhib)
Cc1cc(C)c(-c2nc3ccccc3s2)[nH]1	none
COc1ccc2c(C)cc(SCC(=O)c3ccc4c(c3)OCO4)nc2c1	T cruzi repl 58.6
CCc1nnc(NC(=O)CN2CCN(CC)CC2)s1	none
COc1cccc(Nc2nc(NCC3CCCO3)c3ccccc3n2)c1 (stereo not given)	T cruzi repl 60
Cc1ccc(Nc2nc(-c3cccnc3)cs2)cc1Cl	T cruzi repl 59.2
Clc1ccc(-c2csc(N/N=C\c3cccnc3)n2)cc1	T cruzi repl 55.5
CCNc1nc(NC(C)C)nc(NC(C)(C)C)n1	Calb FLC 83
CCOc1ccc(C(=O)NC(=S)Nc2ccc(N3CCC(C)CC3)cc2)cc1[N+](=O)[O-]	none (no result: NALP3 yeast inh, Beta cell apopt, CSC inhib, Mdm2-MdmX inh)
O=C(Cn1cc(C(=O)C2CCCCC2)c2ccccc21)NCC1CCCO1 (stereo not given)	none
COc1ccc(OC)c(-c2csc(N(CC3CCCO3)C(=O)C3CCCCC3)n2)c1 (stereo not given)	CSC inhib 77.9
COc1ccc2c(c1)[nH]c1c(N3CCN(Cc4ccc5c(c4)OCO5)CC3)ncnc12	Beta cell apopt 105
CCO[C@@H]1OC(C(=O)N2CCN(Cc3ccc4c(c3)OCO4)CC2)=C[C@H](C2CCCCC2)[C@H]1CCCO	T cruzi repl 72
CCOc1ccc2nc(C)cc(Nc3ccc4c(c3)OCCO4)c2c1	none
C[C@H]1COC2=C1C(=O)C(=O)c1c2ccc2c1CCCC2(C)C	none (no result: NALP3 yeast inh, Mdm2-MdmX inh)
O=C(NC(=S)Nc1ccc(Cl)c(C(=O)O)c1)c1cccc(COc2ccccc2)c1	none
CCOCCCN(CC(=O)NC1CCCC1)C(=O)C(=O)Nc1ccc2c(c1)OCCO2	none
COc1cccc(Oc2nc(-c3ccncc3)nc3ccccc23)c1	T cruzi repl 55
C=CCC[C@@H](Cc1ccc(F)cc1)C(=O)OC[C@H](Cc1c[nH]c2ccccc12)NC(=O)[C@@H](CC=C)CC(=O)NCCO	none (no result: Calb FLC, CSC inhib, T cruzi repl)
O=C(c1ccco1)N1CCC(n2nnc3ccccc32)CC1	none
O=C(NCCN1CCOCC1)c1cccc(S(=O)(=O)N2CCCCC2)c1	none
O=[N+]([O-])c1cccc(NC(=S)Nc2nc(-c3ccc(Cl)cc3Cl)cs2)c1	CSC inhib 93.0 (no result: NALP3 yeast inh, Mdm2-MdmX inh)
CCC(=O)Nc1ccc(-c2ccc(NC(=O)CC)c(OC)c2)cc1OC	none (no result: CSC inhib)
CCCCOc1ccc(C(=O)NNC(=O)c2cnccn2)cc1OC	none (no result: Calb FLC, T cruzi repl)
O=C(Nc1ccccc1F)c1cc(Cl)sc1Cl	none
CCOC(=O)c1ccc(N=c2sc(C(=O)OC)cc(=O)n2CCCN2CCOCC2)cc1	CSC inhib 101!
CN(CCO)c1ccc(C(C(=O)c2ccccc2)c2ccc(N(C)CCO)cc2)cc1	none
O=C(COC(=O)Cc1n[nH]c(=O)c2ccccc12)Nc1ccc(Cl)cn1	none (no result: Calb FLC, T cruzi repl)
